# Source: PubChem BioAssay
# CaV13 ICDI inh: Disruptors of the CACNA1D IQ motif to Ca2+-dependent inactivation inhibitor domain association, primary screening, Förster resonance energy transfer in intact living …; HEK cells, CFP/YFP FRET ICDI-IQ, plate reader, 10 min; percent FRET-ratio fall versus neutral wells; inhibition, % at 12.3 µM; 340,000 tested, 0.098% active;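 active = mean replicate inhibition of at least 30% and at least 1% of replicates passing that level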;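 also: 0% = median of the neutral control wells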
# CFTR F508del cor: correctors of CFTR F508del function in bronchial epithelial cells; 350,000 tested, 0.36% active; CFBE cells, YFP halide quenching; stimulated with forskolin plus potentiator P3; % fluorescence drop versus neutral controls; activity (quench increase), % at 7.58 µM; AID 720511;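 active = mean added fluorescence quench of at least 8% versus neutral control, with both replicates also reaching 8%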;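 also: cells transiently co-express mutant CFTR-F508del with the halide-sensitive YFP; corrector assay measuring rescue of mutant channel to the surface after 24 h compound exposure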
# Cneo AK release: Cryptococcus neoformans lysis via adenylate kinase release; C. neoformans lysis, adenylate kinase release luminescence, 4 h; normalised: neutral wells 0, clomiphene wells 100; lysis activity, % at 15 µM; 360,000 tested, 0.2% active; AID 651654;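 active = mean lysis activity across replicates of at least 80%, whatever share of replicates individually reach that level; inactive = mean lysis activity below 80%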
#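 Signal: Adenylate kinase release luminescence | Assay system: Log-phase Cryptococcus neoformans yeast cells | Input: Cells at 5 × 10^6 per mL | Buffer or medium: Fresh YPD growth medium | Compound: Single dose | Schedule: Static 4 h at 37 °C with compound, 1 h detection | Controls: Clomiphene | Read-out: Luminescence rise reflecting yeast cell lysis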
# rRNA inh HTS: inhibits bacterial ribosomal RNA function over humanized ribosomes | 350,000 tested, 1.6% active | AID 720706 | E. coli WT GFP vs humanized-ribosome RFP mutants, fluorescence, 24 h; active compounds read low; DMSO median 0, no signal -100 | GFP signal change (wild-type ribosome), % (concentration not given with the values);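 active = significant combined selectivity score with lowered wild-type GFP, culture density cut under 30%, mutant RFP and density less affected; inactive = any of these conditions unmet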
# Starred values were filed as active, the others as inactive; / = not tested or not shown; + = active, no number. Hits are enriched below; roughly 1.7% of the tested compounds scored in any of these assays.
SMILES,CaV13 ICDI inh,CFTR F508del cor,Cneo AK release,rRNA inh HTS
COC(=O)C[C@H]1CC[C@H]2[C@@H](COc3ccc(NC(=O)Cc4cccs4)cc3C(=O)N2C)O1,/,/,-4.3,0.2
O=C(CNc1cccc(Cl)c1)NNC(=S)NCc1ccccc1,-5.5,1.1,7.9,-24.1*
Cc1ccc(NC(=O)CCC(=O)N/N=C/c2ccccc2O)cc1,-20.3,3.9,1.5,9.2
COc1ccc2c3c(n(C)c2c1)[C@@H](CO)N(C(=O)NC1CCCC1)CC31CCN(C)CC1,/,-1.9,/,3.9
CS(=O)(=O)Nc1ccc2c(c1)[C@@H]1C[C@@H](CC(=O)NCC(F)(F)F)O[C@H](CO)[C@@H]1O2,/,2.0,3.4,1.6
Cc1noc(C)c1S(=O)(=O)N(C)C[C@H]1Oc2ccc(NS(=O)(=O)c3ccc(Cl)cc3)cc2CC(=O)N([C@@H](C)CO)C[C@H]1C,/,1.7,-2.8,-0.6
Cc1ccc(NS(=O)(=O)c2cccc(C(=O)Nc3cccnc3)c2)c(C)c1,-7.3,1.5,0.5,-45.0*
COc1ccc(-c2ccc([C@@H]3[C@@H](CO)N4C(=O)CNC[C@H]34)cc2)cc1,/,0.4,/,2.0
Cc1ccc(C(=O)OCC(=O)Nc2c(C)nn(-c3ccccc3)c2C)c(O)c1,51.4*,0.8,0.3,14.8
COc1ccc(S(=O)(=O)N2C[C@H](O)COC[C@@H]3O[C@@H](CC(=O)NCc4ccc(Cl)c(Cl)c4)CC[C@H]32)cc1,/,2.6,-3.1,-9.1
COC(=O)C1=C(C)N(Cc2ccc(F)cc2)C(=S)NC1c1cccc(OC)c1 (stereo not drawn),-5.5,1.7,/,-21.8*
CCC(C)n1c(=N)c(C#N)cc2c(=O)n3cccc(C)c3nc21 (stereo not drawn),+,-0.5,/,-1.2
Cc1ccsc1C(=O)OCC(=O)N(Cc1ccccc1)C(C)C,-6.7,0.9,0.5,-29.8*
Nc1nc2c(s1)CCCCCCCCCC2,-15.9,-1.2,2.6,-50.4*
O=C(COC(=O)C12CC3CC(CC(O)(C3)C1)C2)NCCc1ccc(Cl)cc1,-5.0,-0.1,/,-20.0*
CO[C@@H]1CN(C)C(=O)c2cc(NC(=O)c3nc4ccccc4s3)ccc2OC[C@@H](C)N(Cc2cncnc2)C[C@H]1C,/,1.1,-5.5,-0.9
NNC(=O)c1cc(-c2cccs2)nc2ccccc12,-16.2,-2.7,/,5.7
COC(=O)c1c2oc(c1C(=O)OC)C(=O)N[C@H](Cc1ccccc1)Cn1cc(nn1)[C@H](Cc1ccccc1)NC(=O)N[C@H](CO)CC2,/,-0.3,-1.7,/
Cc1ccc(S(=O)(=O)N2[C@@H](c3ccccc3F)C(C(=O)O)=CC[C@H]2c2cccs2)cc1,-5.2,-3.5,0.9,-16.4*
COc1ccc(N2CCN(C(=O)c3oc4ccccc4c3C)CC2)cc1,-6.3,-0.6,/,-38.3*
CCOC(=O)/C(C)=N/Nc1nc(-c2ccc(NC(C)=O)cc2)cs1,-4.7,0.6,0.0,-26.9*
OC[C@H]1[C@@H](c2ccccc2)C2(CN(Cc3ccccc3F)C2)N1Cc1ccccc1F,/,/,/,-56.6
CC(C)(C)OC(=O)N1CCC[C@H]1c1nnc(SCc2ccccc2)o1,-5.5,7.1,-3.8,-21.6
O=C(NC1CCN(Cc2ccccc2)CC1)c1ccc2c(c1)[nH]c(=O)n2Cc1ccc(F)cc1,-5.0,-1.1,/,-31.5*
COc1ccc2nc(-n3c(O)c(C4=c5ccccc5=NC4=O)[nH]c3=S)sc2c1,-1.5,-1.7,4.5,-44.5*
SMILES,CaV13 ICDI inh,CFTR F508del cor,Cneo AK release,rRNA inh HTS
Cc1ccccc1C(=O)Nc1nnc(-c2ccncc2)o1,-2.0,2.1,/,-33.3*
C[C@@H]1CN([C@H](C)CO)C(=O)c2cc(NC(=O)Nc3cccc4ccccc34)ccc2O[C@@H](C)CCCCO[C@H]1CN(C)Cc1ccc2c(c1)OCO2,/,-4.6,0.3,-9.2
COC(=O)c1sc(C(F)(F)F)c(-c2ccccc2)c1S(=O)(=O)N1CCCC1,-19.8,-0.7,0.5,-26.0*
Cc1ccc(S(=O)(=O)Nc2cc(C)c(O)c(Sc3n[nH]c(C)n3)c2)cc1,-7.1,0.0,1.0,-42.8*
Cc1ccccc1-c1ccc2c(c1)O[C@H](CN(C)C)[C@@H](C)CN([C@@H](C)CO)S2(=O)=O,/,-1.3,-28.7,-1.4
COC(=O)Nc1sccc1C(=O)Nc1sccc1C(=O)OC,-9.4,/,-5.8,/
CC(C)NC(=O)N(C)C[C@H]1Oc2ccc(NS(=O)(=O)c3cccs3)cc2C(=O)N([C@H](C)CO)C[C@H]1C,/,-2.7,/,-3.5
Cc1ccc2c(c1)-c1c(cnn1CC(=O)Nc1ccccc1N1CCN(C)CC1)CO2,46.0*,-3.2,15.4,-0.4
COc1ccccc1CNC(=O)C[C@@H]1C[C@H]2c3cc(NC(=O)Nc4ccccc4F)ccc3O[C@H]2[C@@H](CO)O1,/,0.5,94.1*,-4.2
Cn1c2ccccc2c(=O)c2c(=O)n(Cc3ccco3)c(-c3ccc(F)cc3)nc21,-4.6,0.1,-1.4,-38.0*
COc1ccc(Cl)cc1-n1c(=S)sc2c(=O)[nH]c(SCC(=O)C(C)(C)C)nc21,-19.2,-5.3,2.3,-23.5*
C=CC(C)(C)c1[nH]cnc1/C=C1\NC(=O)C(C(C)C)NC1=O (stereo not drawn),/,8.5*,5.7,/
CN1CCN(S(=O)(=O)c2cccs2)CC1,-2.7,0.6,/,16.4
C[C@@H]1CN([C@@H](C)CO)C(=O)c2cc(NC(=O)CCC(F)(F)F)ccc2O[C@@H](C)CCCCO[C@@H]1CN(C)C(=O)C1CCCCC1,/,-1.2,-2.8,-1.6
Nc1ccccc1N=Cc1ccc(-c2cccc(Cl)c2)o1,-23.6,-2.7,-0.9,-25.9*
CCOc1ccc(NC(=O)CN(C)C(=O)c2sc3ccccc3c2Cl)cc1OCC,-6.7,4.4,-0.1,-29.4*
CN1CCN(C(=O)C[C@H]2C[C@@H]3c4cc(NC(=O)Cc5ccncc5)ccc4O[C@@H]3[C@H](CO)O2)CC1,/,-3.6,-4.5,0.1
O=C(CNc1ccc(Cl)cc1)NNC(=S)NCc1ccccc1,-4.5,4.1,/,-55.5
CSc1ccccc1NC(=O)COC(=O)CCC(=O)c1ccc(F)cc1,-6.9,8.1*,/,-5.6
CN(C)C(=O)[C@H]1[C@H](CO)[C@H]2Cn3c(cccc3=O)[C@@H]1N2CC1CCCCC1,/,0.2,-1.1,2.8
CC(=O)N1CCN(C(=O)CCc2nc3ccccc3c(=O)[nH]2)CC1,-6.9,1.5,-0.7,17.1
Cc1ccccc1-c1ccc2c(c1)O[C@H](CN(C)C(=O)Nc1ccc(F)cc1)[C@H](C)CN([C@@H](C)CO)S2(=O)=O,/,-10.0,/,1.7
O=C(Nc1ccc(Oc2ccccc2)cc1)c1csc([C@@H]2O[C@H](CO)[C@@H](O)[C@H]2O)n1,-6.5,4.4,-1.4,-30.8*
